According to ChEMBL document CHEMBL1138710, “A nonhydrolyzable analogue of phosphotyrosine, and related aryloxymethano- and aryloxyethano-phosphonic acids as motifs for inhibition of phosphatases” (Bioorg Med Chem Lett, 2004):

Columns and labels:
Homo sapiens [1] = species on record: Homo sapiens; experiment: Inhibition constant for human placental alkaline phosphatase at pH 9
Summary of the method: (§1)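 Competitive inhibition kinetics with p-nitrophenyl phosphate as substrate at 25°C, in 100 mM TRIS, 1 mM ZnCl2, 1 mM MgCl2, pH 9.0. Ki (mM) was derived from the competitive inhibition rate equation.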

[2] = molecular target: Secreted effector protein (Yersinia pestis) (UniProt O68720); experiment: Inhibition constant for YOP protein tyrosine phosphatase at pH 6.6
Summary of the method: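 Competitive Ki (mM) measured at 25°C against p-nitrophenyl phosphate substrate, in 100 mM succinate, 150 mM NaCl, pH 6.6.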

[3] = Inhibition constant protein phosphatase 2C in presence of [Mn2+] at 5 mM pH 7.5
Summary of the method: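 Competitive inhibition kinetics with p-nitrophenyl phosphate substrate (Km 1.1 mM under these conditions) at 25°C, in 100 mM TRIS, 5 mM MnCl2, 1 mM DTT, pH 7.5. Ki (mM) was derived from the competitive inhibition rate equation.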

[4] = molecular target: Alkaline phosphatase (Escherichia coli K-12) (UniProt P00634); experiment: Inhibition constant for Escherichia coli alkaline phosphatase at pH 9; summary of the method: as §1
[5] = molecular target: T1, Serine/threonine-protein phosphatase (Enterobacteria phage lambda) (UniProt P03772); experiment: Inhibition constant for lambda protein phosphatase in presence of [Mn2+] at 5 mM pH 7.3
T1 sequence (whole entry): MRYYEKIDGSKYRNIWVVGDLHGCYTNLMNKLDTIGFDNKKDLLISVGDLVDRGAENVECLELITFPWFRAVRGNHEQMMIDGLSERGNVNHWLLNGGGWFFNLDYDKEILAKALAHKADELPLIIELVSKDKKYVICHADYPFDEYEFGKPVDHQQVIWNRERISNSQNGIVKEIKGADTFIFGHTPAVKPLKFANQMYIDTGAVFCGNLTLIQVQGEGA

[6] = Inhibition constant for protein phosphatase 2C in presence of [Mn2+] at 1 mM pH 7.5
Summary of the method: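 Kinetics at 25°C with p-nitrophenyl phosphate substrate in 100 mM TRIS, 1 mM MnCl₂, 1 mM DTT, pH 7.5. Mn²⁺ was lowered from 5 mM for compounds precipitating at that level. Substrate Km was 1.1 mM and matched within error at both Mn²⁺ levels. Ki (mM) from a competitive inhibition model.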

[7] = molecular target: Alkaline phosphatase (Escherichia coli K-12) (UniProt P00634); experiment: Inhibition constant for Escherichia coli alkaline phosphatase at pH 9; No reduction in rate
Homo sapiens [8] = species on record: Homo sapiens; experiment: Inhibition constant for human placental alkaline phosphatase at pH 9; No reduction in rate

Sequence of Alkaline phosphatase (Escherichia coli K-12) (P00634 whole entry): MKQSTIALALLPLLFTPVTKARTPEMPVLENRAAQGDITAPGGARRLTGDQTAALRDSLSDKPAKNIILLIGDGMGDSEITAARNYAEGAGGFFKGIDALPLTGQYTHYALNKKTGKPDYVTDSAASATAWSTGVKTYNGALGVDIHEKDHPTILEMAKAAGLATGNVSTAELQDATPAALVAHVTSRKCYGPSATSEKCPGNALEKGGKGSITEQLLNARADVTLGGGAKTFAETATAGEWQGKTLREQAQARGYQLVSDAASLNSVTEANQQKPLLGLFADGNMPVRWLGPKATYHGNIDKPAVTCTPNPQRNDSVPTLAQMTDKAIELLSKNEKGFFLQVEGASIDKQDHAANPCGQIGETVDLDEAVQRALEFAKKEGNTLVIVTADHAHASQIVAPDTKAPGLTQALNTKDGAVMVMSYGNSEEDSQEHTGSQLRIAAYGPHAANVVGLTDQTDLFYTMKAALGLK

| Compound | Inhibition (Homo sapiens [1]) [mM] | Inhibition [2] [mM] | Inhibition [3] | Inhibition [4] [mM] | Inhibition [5] | Inhibition [6] [mM] | Inhibition [7] | Inhibition (Homo sapiens [8]) |
| --- | --- | --- | --- | --- | --- | --- | --- | --- |
| N[C@H](Cc1ccc(OCP(=O)(O)O)cc1)C(=O)O | 1.85 | 0.63 | 0.34 mM | 4.8 | 0.03 mM |  |  |  |
| O=C(O)c1cccc2cc(OCP(=O)(O)O)ccc12 | 3.4 | 2.2 | 0.06 mM | 4.2 | 0.03 mM |  |  |  |
| O=P(O)(O)CSc1ccccc1 | 0.13 | 4.6 |  | 0.04 | 0.33 mM | 0.17 |  |  |
| O=P(O)(O)COc1ccccc1 | 0.9 | 5 |  |  | 0.27 mM | 0.32 | No inhibition |  |
| N[C@@H](Cc1ccc(OCP(=O)(O)O)cc1)C(=O)O | 1.7 | 21 | 0.76 mM | 5 | 0.02 mM |  |  |  |
| O=P(O)(O)COc1ccc2ccccc2c1 | 1.1 | 6.3 | Precipitation | 4 | Precipitation |  |  |  |
| O=C(O)Cc1ccc(OCP(=O)(O)O)cc1 |  | 12 | 0.13 mM | 5.1 | 0.19 mM |  |  | No inhibition |
| O=P(O)(O)CCSc1ccccc1 | 0.69 | 10 |  | 0.9 | 0.14 mM | 0.3 |  |  |
| O=P(O)(O)CCOc1ccccc1 | 0.11 | 2.17 |  | 0.1 | 0.05 mM | 0.4 |  |  |
| O=C(O)Cc1ccc(OCCP(=O)(O)O)cc1 | 0.14 | 19 | 0.23 mM | 0.6 | 0.12 mM |  |  |  |
